# Measured values published in ChEMBL document CHEMBL5724801, “EUbOPEN Chemogenomics Library - Multiplex” (2024).
# Several values for one entry are separate records, joined by “and”; a condition that tells them apart may be missing. Equal entries are not always repeated.
# Tested on: Fibroblast
# Assay: Multiplex assay against human fibroblast
# Assay type: toxicity, cell-based
# Summary of the method: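 Four dyes were applied at seeding to live cells: Hoechst33342, BioTracker Green Microtubule Cytoskeleton Dye, MitoTracker Red and Annexin V Alexa Fluor 680. Imaging after compound addition used a CQ1 microscope at 37°C and 5% CO2. CellPathfinder machine-learning gating then sorted cells into Hoechst high-intensity objects or normal cells, normal cells into healthy, pyknosed or fragmented nuclei, and pyknosed cells into mitotic or apoptotic, with tubulin, mitochondrial-mass and membrane-permeability phenotypes given as per cents of healthy-nucleus cells.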
# [1] = 12 h, 1 µM, compound concentration 1 uM
# [2] = 12 h, 10 µM, compound concentration 10 uM
# [3] = 24 h, 1 µM, compound concentration 1 uM
# [4] = 24 h, 10 µM, compound concentration 10 uM
# [5] = 48 h, 1 µM, compound concentration 1 uM
# [6] = 48 h, 10 µM, compound concentration 10 uM
structure (smiles),measurement,setting,value
CC(C)(C)c1ccc(CSc2cnn(C(C)(C)C)c(=O)c2Cl)cc1 [PYRIDABEN],Population Apoptotic (%),[1],46% and 44%
same,Population Fragmented Nuclei (%),[1],15% and 27%
same,Population Healthy Nuclei (%),[1],66% and 47%
same,Population Hoechst High Intensity Objects (%),[1],1% and 4%
same,Population Membrane Permeable-Phenotype (%),[1],3% and 12%
same,Population Mitochondria Different-Phenotype (%),[1],1% and 7%
same,Population Mitotic Cells (%),[1],53% and 55%
same,Population Normal (%),[1],98% and 95%
same,Population Pyknosed Nuclei (%),[1],17% and 25%
same,Population Tubulin-Different-Phenotype (%),[1],28% and 57%
same,Total Cell Count,[1],148 and 142
same,Population Apoptotic (%),[2],25% and 47%
same,Population Fragmented Nuclei (%),[2],11% and 25%
same,Population Healthy Nuclei (%),[2],68% and 49%
same,Population Hoechst High Intensity Objects (%),[2],4% and 1%
same,Population Membrane Permeable-Phenotype (%),[2],2% and 12%
same,Population Mitochondria Different-Phenotype (%),[2],5% and 4%
same,Population Mitotic Cells (%),[2],74% and 52%
same,Population Normal (%),[2],95% and 98%
same,Population Pyknosed Nuclei (%),[2],20% and 25%
same,Population Tubulin-Different-Phenotype (%),[2],35% and 54%
same,Total Cell Count,[2],139 and 136
same,Population Apoptotic (%),[3],35% and 36%
same,Population Fragmented Nuclei (%),[3],17% and 30%
same,Population Healthy Nuclei (%),[3],71% and 48%
same,Population Hoechst High Intensity Objects (%),[3],0% and 4%
same,Population Membrane Permeable-Phenotype (%),[3],0% and 7%
same,Population Mitochondria Different-Phenotype (%),[3],2% and 8%
same,Population Mitotic Cells (%),[3],64% and 63%
same,Population Normal (%),[3],99% and 95%
same,Population Pyknosed Nuclei (%),[3],11% and 21%
same,Population Tubulin-Different-Phenotype (%),[3],20% and 50%
same,Total Cell Count,[3],148
same,Population Apoptotic (%),[4],56% and 54%
same,Population Fragmented Nuclei (%),[4],13% and 28%
same,Population Healthy Nuclei (%),[4],62% and 48%
same,Population Hoechst High Intensity Objects (%),[4],2% and 0%
same,Population Membrane Permeable-Phenotype (%),[4],1% and 9%
same,Population Mitochondria Different-Phenotype (%),[4],7% and 9%
same,Population Mitotic Cells (%),[4],43% and 45%
same,Population Normal (%),[4],97% and 99%
same,Population Pyknosed Nuclei (%),[4],23% and 22%
same,Population Tubulin-Different-Phenotype (%),[4],40% and 53%
same,Total Cell Count,[4],139 and 136
same,Population Apoptotic (%),[5],50% and 45%
same,Population Fragmented Nuclei (%),[5],27% and 43%
same,Population Healthy Nuclei (%),[5],62% and 41%
same,Population Hoechst High Intensity Objects (%),[5],1% and 4%
same,Population Membrane Permeable-Phenotype (%),[5],0% and 6%
same,Population Mitotic Cells (%),[5],50% and 54%
same,Population Normal (%),[5],98% and 95%
same,Population Pyknosed Nuclei (%),[5],9% and 15%
same,Population Tubulin-Different-Phenotype (%),[5],28% and 63%
same,Total Cell Count,[5],164 and 153
same,Population Apoptotic (%),[6],72% and 63%
same,Population Fragmented Nuclei (%),[6],19% and 36%
same,Population Healthy Nuclei (%),[6],62% and 48%
same,Population Hoechst High Intensity Objects (%),[6],4% and 5%
same,Population Membrane Permeable-Phenotype (%),[6],0% and 8%
same,Population Mitochondria Different-Phenotype (%),[6],8% and 10%
same,Population Mitotic Cells (%),[6],28% and 36%
same,Population Normal (%),[6],95% and 94%
same,Population Pyknosed Nuclei (%),[6],18% and 15%
same,Population Tubulin-Different-Phenotype (%),[6],49% and 58%
same,Total Cell Count,[6],143 and 131
O=C(Nc1ccccc1Br)N[C@@H]1CCN(c2ccc(C(F)(F)F)cn2)C1 [SB-705498],Population Apoptotic (%),[1],20% and 15.79%
same,Population Healthy Nuclei (%),[1],43.71% and 74.07%
same,Population Hoechst High Intensity Objects (%),[1],0%
same,Population Membrane Permeable-Phenotype (%),[1],3.03% and 0%
same,Population Mitochondria Different-Phenotype (%),[1],12.12% and 8.57%
same,Population Mitotic Cells (%),[1],80% and 84.21%
same,Population Normal (%),[1],100%
same,Population Pyknosed Nuclei (%),[1],29.8% and 20.11%
same,Population Tubulin-Different-Phenotype (%),[1],33.33% and 14.29%
same,Total Cell Count,[1],151 and 189
same,Population Apoptotic (%),[2],10.94% and 22.22%
same,Population Fragmented Nuclei (%),[2],10.95% and 8.47%
same,Population Healthy Nuclei (%),[2],57.21% and 76.27%
same,Population Hoechst High Intensity Objects (%),[2],0%
same,Population Membrane Permeable-Phenotype (%),[2],3.48% and 7.41%
same,Population Mitochondria Different-Phenotype (%),[2],15.65% and 15.56%
same,Population Mitotic Cells (%),[2],89.06% and 77.78%
same,Population Normal (%),[2],100%
same,Population Pyknosed Nuclei (%),[2],31.84% and 15.25%
same,Population Tubulin-Different-Phenotype (%),[2],15.65% and 42.22%
same,Total Cell Count,[2],201 and 177
same,Population Apoptotic (%),[3],15.62% and 20%
same,Population Healthy Nuclei (%),[3],57.14% and 83%
same,Population Hoechst High Intensity Objects (%),[3],0%
same,Population Membrane Permeable-Phenotype (%),[3],3.12% and 1.81%
same,Population Mitochondria Different-Phenotype (%),[3],11.46% and 8.43%
same,Population Mitotic Cells (%),[3],84.38% and 80%
same,Population Normal (%),[3],100%
same,Population Pyknosed Nuclei (%),[3],19.05% and 12.5%
same,Population Tubulin-Different-Phenotype (%),[3],30.21% and 13.86%
same,Total Cell Count,[3],168 and 200
same,Population Apoptotic (%),[4],18.03% and 12%
same,Population Fragmented Nuclei (%),[4],9.01% and 6.59%
same,Population Healthy Nuclei (%),[4],64.81% and 78.44%
same,Population Hoechst High Intensity Objects (%),[4],0%
same,Population Membrane Permeable-Phenotype (%),[4],5.3% and 5.34%
same,Population Mitochondria Different-Phenotype (%),[4],9.93% and 20.61%
same,Population Mitotic Cells (%),[4],81.97% and 88%
same,Population Normal (%),[4],100%
same,Population Pyknosed Nuclei (%),[4],26.18% and 14.97%
same,Population Tubulin-Different-Phenotype (%),[4],29.8% and 41.98%
same,Total Cell Count,[4],233 and 167
same,Population Apoptotic (%),[5],25% and 18.18%
same,Population Fragmented Nuclei (%),[5],16.97% and 7.55%
same,Population Healthy Nuclei (%),[5],73.33% and 87.26%
same,Population Hoechst High Intensity Objects (%),[5],0%
same,Population Membrane Permeable-Phenotype (%),[5],3.31% and 0.54%
same,Population Mitochondria Different-Phenotype (%),[5],12.4% and 3.24%
same,Population Mitotic Cells (%),[5],75% and 81.82%
same,Population Normal (%),[5],100%
same,Population Pyknosed Nuclei (%),[5],9.7% and 5.19%
same,Population Tubulin-Different-Phenotype (%),[5],12.4% and 13.51%
same,Total Cell Count,[5],165 and 212
same,Population Apoptotic (%),[6],31.25% and 21.43%
same,Population Fragmented Nuclei (%),[6],9.02% and 8.28%
same,Population Healthy Nuclei (%),[6],84.43% and 83.43%
same,Population Hoechst High Intensity Objects (%),[6],0%
same,Population Membrane Permeable-Phenotype (%),[6],1.46% and 9.93%
same,Population Mitochondria Different-Phenotype (%),[6],12.62% and 5.67%
same,Population Mitotic Cells (%),[6],68.75% and 78.57%
same,Population Normal (%),[6],100%
same,Population Pyknosed Nuclei (%),[6],6.56% and 8.28%
same,Population Tubulin-Different-Phenotype (%),[6],17.48% and 42.55%
same,Total Cell Count,[6],244 and 169
Cl.Clc1ccc2nsnc2c1NC1=NCCN1 [TIZANIDINE HYDROCHLORIDE],Population Apoptotic (%),[1],38% and 33%
same,Population Fragmented Nuclei (%),[1],10% and 24%
same,Population Healthy Nuclei (%),[1],72% and 49%
same,Population Hoechst High Intensity Objects (%),[1],3% and 4%
same,Population Membrane Permeable-Phenotype (%),[1],0% and 5%
same,Population Mitochondria Different-Phenotype (%),[1],4% and 5%
same,Population Mitotic Cells (%),[1],61% and 66%
same,Population Normal (%),[1],96% and 95%
same,Population Pyknosed Nuclei (%),[1],17% and 25%
same,Population Tubulin-Different-Phenotype (%),[1],21% and 50%
same,Total Cell Count,[1],155 and 182
same,Population Apoptotic (%),[2],36% and 21%
same,Population Fragmented Nuclei (%),[2],18% and 24%
same,Population Healthy Nuclei (%),[2],60% and 45%
same,Population Hoechst High Intensity Objects (%),[2],4%
same,Population Membrane Permeable-Phenotype (%),[2],0% and 7%
same,Population Mitochondria Different-Phenotype (%),[2],8% and 7%
same,Population Mitotic Cells (%),[2],64% and 78%
same,Population Normal (%),[2],95%
same,Population Pyknosed Nuclei (%),[2],20% and 29%
same,Population Tubulin-Different-Phenotype (%),[2],29% and 33%
same,Total Cell Count,[2],129 and 143
same,Population Apoptotic (%),[3],52% and 42%
same,Population Healthy Nuclei (%),[3],76% and 49%
same,Population Hoechst High Intensity Objects (%),[3],2% and 4%
same,Population Membrane Permeable-Phenotype (%),[3],0% and 9%
same,Population Mitochondria Different-Phenotype (%),[3],0% and 4%
same,Population Mitotic Cells (%),[3],47% and 57%
same,Population Normal (%),[3],97% and 95%
same,Population Pyknosed Nuclei (%),[3],16% and 24%
same,Total Cell Count,[3],146 and 182
same,Population Apoptotic (%),[4],45% and 47%
same,Population Fragmented Nuclei (%),[4],19%
same,Population Healthy Nuclei (%),[4],60% and 48%
same,Population Hoechst High Intensity Objects (%),[4],1% and 2%
same,Population Membrane Permeable-Phenotype (%),[4],0% and 9%
same,Population Mitochondria Different-Phenotype (%),[4],5% and 6%
same,Population Mitotic Cells (%),[4],54% and 52%
same,Population Normal (%),[4],98% and 97%
same,Population Pyknosed Nuclei (%),[4],20% and 32%
same,Population Tubulin-Different-Phenotype (%),[4],20% and 34%
same,Total Cell Count,[4],122 and 135
same,Population Apoptotic (%),[5],47% and 55%
same,Population Fragmented Nuclei (%),[5],17% and 29%
same,Population Healthy Nuclei (%),[5],71% and 47%
same,Population Hoechst High Intensity Objects (%),[5],2% and 6%
same,Population Membrane Permeable-Phenotype (%),[5],2% and 6%
same,Population Mitochondria Different-Phenotype (%),[5],1% and 8%
same,Population Mitotic Cells (%),[5],52% and 44%
same,Population Normal (%),[5],97% and 93%
same,Population Pyknosed Nuclei (%),[5],10% and 23%
same,Population Tubulin-Different-Phenotype (%),[5],19% and 56%
same,Total Cell Count,[5],167 and 166
same,Population Apoptotic (%),[6],69% and 63%
same,Population Fragmented Nuclei (%),[6],26% and 35%
same,Population Healthy Nuclei (%),[6],56% and 42%
same,Population Hoechst High Intensity Objects (%),[6],2%
same,Population Membrane Permeable-Phenotype (%),[6],0% and 6%
same,Population Mitochondria Different-Phenotype (%),[6],5% and 11%
same,Population Mitotic Cells (%),[6],30% and 36%
same,Population Normal (%),[6],97%
same,Population Pyknosed Nuclei (%),[6],17% and 21%
same,Population Tubulin-Different-Phenotype (%),[6],26% and 44%
same,Total Cell Count,[6],133 and 141
